Here are results for four compounds from article PMC7612593 (Nature, 2022).

In general, Hill coefficient refers to a measure of the steepness of the concentration-response curve.

Assay [1] concerns the target T1, β3 GABAAR (Homo sapiens, UniProt P28472).
T1 sequence (P28472 26-473): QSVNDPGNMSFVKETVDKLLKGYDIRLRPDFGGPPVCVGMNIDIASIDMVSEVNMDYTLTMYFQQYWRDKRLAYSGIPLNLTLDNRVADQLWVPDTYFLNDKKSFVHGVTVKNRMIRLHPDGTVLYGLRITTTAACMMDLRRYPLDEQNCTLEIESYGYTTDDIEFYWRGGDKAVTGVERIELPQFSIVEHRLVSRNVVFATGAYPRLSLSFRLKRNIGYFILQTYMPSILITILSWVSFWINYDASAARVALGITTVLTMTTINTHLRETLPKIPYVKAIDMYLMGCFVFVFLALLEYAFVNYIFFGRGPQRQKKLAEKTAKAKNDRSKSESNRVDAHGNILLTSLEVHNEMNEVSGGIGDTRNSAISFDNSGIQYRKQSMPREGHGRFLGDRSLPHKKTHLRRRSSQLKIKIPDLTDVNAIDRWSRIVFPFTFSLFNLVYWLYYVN
Briefly: whole-cell patch clamp electrophysiology on β3 cells. Type of assay: cell-based. The settings on record: for enhancement of GABA current by histamine: 300 μM histamine with 100 nM GABA. Summed up: (§1)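 Cells on coverslips were induced with tetracycline (2 μg/ml, 28–32 h); β3δ cells were the β3 line transiently transfected with δ. Whole-cell clamp at –50 mV, 20–22 °C, pH 7.4 bath, KCl/Mg-ATP pipette. […] One-way ANOVA.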
(In general: The patch-clamp technique gives a direct electrical read-out from membranes.)

Assay [2] concerns the target T2, β3δ GABAAR (Homo sapiens, UniProt O14764+P28472).
T2 sequence (P28472 26-473): T1 sequence (P28472 26-473)
T2 sequence (O14764 17-452 limits assumed): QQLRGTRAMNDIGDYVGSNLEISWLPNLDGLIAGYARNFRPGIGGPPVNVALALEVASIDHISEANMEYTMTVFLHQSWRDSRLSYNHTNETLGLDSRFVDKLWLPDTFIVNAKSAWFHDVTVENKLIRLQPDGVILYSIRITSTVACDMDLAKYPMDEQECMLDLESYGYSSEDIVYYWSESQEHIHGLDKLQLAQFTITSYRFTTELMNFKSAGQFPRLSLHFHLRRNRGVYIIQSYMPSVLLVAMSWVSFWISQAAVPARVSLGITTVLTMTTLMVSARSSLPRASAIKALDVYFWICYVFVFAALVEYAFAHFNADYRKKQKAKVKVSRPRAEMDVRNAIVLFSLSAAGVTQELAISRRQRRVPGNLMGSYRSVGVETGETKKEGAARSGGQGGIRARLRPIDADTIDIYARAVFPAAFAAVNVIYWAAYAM
The assay can be described thus: whole-cell patch clamp electrophysiology on β3δ cells. The settings on record: for enhancement of GABA current by histamine: 300 μM histamine with 100 nM GABA. In kind it is cell-based. In short, it runs like this:
as §1

The target of assay [3] is α4β3δ GABAAR (Homo sapiens, UniProt O14764+P28472+P48169). The assay can be described thus: whole-cell patch clamp electrophysiology on the α4β3δ cell line. Type of assay: cell-based. The settings on record: for receptors gated, % of total receptors gated by 10 mM GABA + 30 μM Etomidate: 10 mM each ligand, 2 s first pulse of two-pulse protocol, mean ± SD; for Hill coefficient: Hill plot of normalized peak amplitude against agonist concentration.

Assay [4] deals with α4β3 GABAAR (Homo sapiens, UniProt P28472+P48169). The assay can be described thus: whole-cell patch clamp electrophysiology on α4β3 cells. In kind it is cell-based. Particulars: for enhancement of GABA current by histamine: 300 μM histamine with 100 nM GABA. In short, it runs like this:
as §1

For assay [5], the target named is α4β3γ2 GABAAR (Homo sapiens, UniProt P18507+P28472+P48169). Briefly: radioligand assay, competition with pre-bound [3H]Ro15-4513, α4β3γ2 cell pool. In kind it is binding. Particulars: membranes from α4β3γ2 cell pool.
Assay [6] deals with α1β3γ2 GABAAR (Homo sapiens, UniProt P14867+P18507+P28472). Briefly: radioligand assay, competition with pre-bound [3H]Ro15-4513, α1β3γ2 cell line. In kind it is binding. Particulars: membranes from α1β3γ2 cell line.
For assay [7], the system named is α4β3δ GABAAR. Particulars: cited from earlier work.

Take `NCCCC(=O)O` [GABA, γ-aminobutyric acid]: the “gating by GABA” value in assay [1] (200 μM GABA, 8 s pulse) is given as “not gated”; in assay [2] (200 μM GABA, 8 s pulse) it was “not gated”. In addition, the entries for the “activation of currents by GABA” value in assay [3] (100 nM GABA) and in assay [4] (100 nM GABA) were “robustly activates currents” and “barely”, respectively. In addition, the “receptors gated, % of total receptors gated by 10 mM GABA + 30 μM Etomidate” value in assay [3] is reported as 15.0 ± 6.0%. The “time for deactivating current to reach 50% of its original value” in assay [3] (200 ms pulse of 10 μM GABA in the absence of histamine) worked out at 2.7 ± 0.7 s. In assay [3], this compound gave a Hill coefficient of 0.9.
As for `CCOC(=O)c1ncn2c1CN(C)C(=O)c1cc(N=[N+]=[N-])ccc1-2` [Ro15-4513], the “binding of Ro15-4513” value in assay [5] and in assay [6] was “binds” each time. Further, the “effect on GABA currents” value in assay [3] (whole-cell electrophysiology recordings, α4β3δ cell line) was “little effect”.
As for `Oc1noc2c1CCNC2` [THIP, 4,5,6,7-tetrahydroisoxazolo[5,4-c]pyridin-3-ol], the “potency and efficacy at α4β3δ relative to other receptors subtypes” value in assay [7] is “higher potency and supramaximal efficacy”.
Take `NCCc1c[nH]cn1` [histamine]: the “enhancement of GABA current by histamine” value is listed as “Only modest responses” in assay [1]; “only modestly” in assay [1] (listed as Histamine); “Only modest responses” in assay [2]; “only modestly” in assay [2] (listed as Histamine); “robustly enhances” in assay [3] (300 μM histamine with 100 nM GABA); “Only modest responses” in assay [4]. Moreover, in assay [4] (listed as Histamine), the “enhancement of GABA current by histamine” value is “only modestly”. Moreover, the “fast and slow time constants of deactivation” value in assay [3] (10 μM GABA pulse in the presence of 100 μM histamine, P = 0.03) was “decreased significantly”. The “fraction of receptors with slow deactivation” value in assay [3] (10 μM GABA pulse in the presence of 100 μM histamine, P = 0.04) is recorded as “increased”. For the same compound, the “receptors gated, % of total receptors gated by 10 mM GABA + 30 μM Etomidate” value in assay [3] turned out to be 50.2 ± 11.0%. Moreover, in assay [3] (200 ms pulse of 10 μM GABA in the presence of 100 μM histamine), the “time for deactivating current to reach 50% of its original value” was determined as 1.0 ± 0.4 s. For the same compound, the “decrease in peak current amplitude of the deactivating currents” value in assay [3] (200 ms pulse of 10 μM GABA, pre-application of 100 μM histamine, n = 4 cells) was determined as 74.5 ± 11.9%. For the same compound, the Hill coefficient in assay [3] was determined as 1.1. In assay [3] (continuous presence of 100 μM histamine), the “deactivation of currents following a brief pulse of 10 μM GABA” value was “accelerated”. The “efficacy of histamine relative to GABA” value in assay [3] (whole-cell currents) turned out to be 3 fold.
